Assay results as given in ChEMBL document CHEMBL1240470, “Synthesis and evaluation of some novel dibenzo[b,d]furan carboxylic acids as potential anti-diabetic agents” (Eur J Med Chem, 2010).
Active and inactive are the calls of the source. The calls are words filed in the database; no cut-off is given here.

Columns and labels:
Mus musculus [1] = assay: Antidiabetic activity in ob/ob mouse assessed as decrease in body weight at 10 mg/kg, po measured on day 15; assay type: functional, organism-based; parameters: dose 10 mg/kg
Mus musculus [2] = assay: Antidiabetic activity in ob/ob mouse assessed as whole blood glucose at 10 mg/kg, po measured on day 10 (reference value: 139 +/- 8 mg/dL)
Mus musculus [3] = assay: Antidiabetic activity in ob/ob mouse assessed as reduction in fed-state whole blood glucose at 10 mg/kg, po measured on day 7; assay type: functional, organism-based; parameters: dose 10 mg/kg
[4] = target: T1, Tyrosine-protein phosphatase non-receptor type 2 (Homo sapiens, UniProt P17706); assay: Inhibition of human recombinant TCPTP after 30 mins by spectrophotometry
T1 sequence (P17706 whole entry): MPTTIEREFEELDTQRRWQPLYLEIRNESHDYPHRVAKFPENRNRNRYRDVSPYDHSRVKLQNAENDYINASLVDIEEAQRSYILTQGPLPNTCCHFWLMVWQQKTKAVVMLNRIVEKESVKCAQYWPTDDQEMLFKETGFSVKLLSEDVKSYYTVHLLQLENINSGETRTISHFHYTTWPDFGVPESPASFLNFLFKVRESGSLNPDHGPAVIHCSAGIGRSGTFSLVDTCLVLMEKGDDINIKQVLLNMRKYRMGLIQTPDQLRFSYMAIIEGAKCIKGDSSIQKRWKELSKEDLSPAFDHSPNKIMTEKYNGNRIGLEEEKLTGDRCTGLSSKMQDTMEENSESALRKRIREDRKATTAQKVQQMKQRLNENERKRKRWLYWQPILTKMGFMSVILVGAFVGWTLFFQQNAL
Summary of the method: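 In-house human recombinant enzyme (40 ng) was preincubated with inhibitor (1% DMSO) for 10 min at 37 °C in 25 mM Hepes pH 7.0 containing 3 mM DTT, 0.15 M NaCl, 1 mM EDTA and 0.01% NP-40. Reaction was started with 2.5 mM pNPP and followed at 405 nm for 30 min at 37 °C, then quenched with NaOH. Activity came from a p-nitrophenol standard curve.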

[5] = target: T2, Tyrosine-protein phosphatase non-receptor type 1 (Homo sapiens, UniProt P18031)
T2 sequence (P18031 whole entry): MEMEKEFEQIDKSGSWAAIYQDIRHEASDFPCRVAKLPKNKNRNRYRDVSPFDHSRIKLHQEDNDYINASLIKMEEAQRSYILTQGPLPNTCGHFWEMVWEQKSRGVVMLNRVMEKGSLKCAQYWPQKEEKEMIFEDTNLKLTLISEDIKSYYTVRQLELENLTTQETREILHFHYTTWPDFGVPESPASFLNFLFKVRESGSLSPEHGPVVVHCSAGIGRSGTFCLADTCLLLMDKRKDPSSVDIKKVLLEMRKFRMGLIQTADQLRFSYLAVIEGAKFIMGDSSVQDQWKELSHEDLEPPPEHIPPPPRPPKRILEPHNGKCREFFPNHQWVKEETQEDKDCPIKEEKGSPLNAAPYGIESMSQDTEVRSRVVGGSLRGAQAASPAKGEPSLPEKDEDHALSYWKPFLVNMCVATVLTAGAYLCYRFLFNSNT

[6] = target: Receptor-type tyrosine-protein phosphatase F (Homo sapiens, UniProt P10586)
Mus musculus [7] = assay: Antidiabetic activity in ob/ob mouse assessed as plasma cholesterol level at 10 mg/kg, ip measured on day 14 (RVb = 193 +/- 4 mg/dL); assay type: functional; conditions: route intraperitoneal
Mus musculus [8] = species: Mus musculus; conditions: Blood, 10 mg/kg
Mus musculus [9] = assay: Antidiabetic activity in ob/ob mouse assessed as fasting plasma glucose at 10 mg/kg, ip measured on day 14 (RVb = 194 +/- 17 mg/dL); assay type: functional; conditions: route intraperitoneal
Mus musculus [10] = species: Mus musculus; conditions: Plasma, 10 mg/kg
Mus musculus [11] = assay: Antidiabetic activity in ob/ob mouse assessed as whole blood glucose at 10 mg/kg, ip measured on day 10 (reference value: 138 +/- 8 mg/dL); assay type: functional; conditions: route intraperitoneal
Mus musculus [12] = assay: Antidiabetic activity in ob/ob mouse assessed as fasting plasma glucose at 10 mg/kg measured on day 14 (RVb = 194 +/- 17 mg/dL)
Mus musculus [13] = species: Mus musculus; conditions: 10 mg/kg

Chain of Receptor-type tyrosine-protein phosphatase F (P10586 whole entry): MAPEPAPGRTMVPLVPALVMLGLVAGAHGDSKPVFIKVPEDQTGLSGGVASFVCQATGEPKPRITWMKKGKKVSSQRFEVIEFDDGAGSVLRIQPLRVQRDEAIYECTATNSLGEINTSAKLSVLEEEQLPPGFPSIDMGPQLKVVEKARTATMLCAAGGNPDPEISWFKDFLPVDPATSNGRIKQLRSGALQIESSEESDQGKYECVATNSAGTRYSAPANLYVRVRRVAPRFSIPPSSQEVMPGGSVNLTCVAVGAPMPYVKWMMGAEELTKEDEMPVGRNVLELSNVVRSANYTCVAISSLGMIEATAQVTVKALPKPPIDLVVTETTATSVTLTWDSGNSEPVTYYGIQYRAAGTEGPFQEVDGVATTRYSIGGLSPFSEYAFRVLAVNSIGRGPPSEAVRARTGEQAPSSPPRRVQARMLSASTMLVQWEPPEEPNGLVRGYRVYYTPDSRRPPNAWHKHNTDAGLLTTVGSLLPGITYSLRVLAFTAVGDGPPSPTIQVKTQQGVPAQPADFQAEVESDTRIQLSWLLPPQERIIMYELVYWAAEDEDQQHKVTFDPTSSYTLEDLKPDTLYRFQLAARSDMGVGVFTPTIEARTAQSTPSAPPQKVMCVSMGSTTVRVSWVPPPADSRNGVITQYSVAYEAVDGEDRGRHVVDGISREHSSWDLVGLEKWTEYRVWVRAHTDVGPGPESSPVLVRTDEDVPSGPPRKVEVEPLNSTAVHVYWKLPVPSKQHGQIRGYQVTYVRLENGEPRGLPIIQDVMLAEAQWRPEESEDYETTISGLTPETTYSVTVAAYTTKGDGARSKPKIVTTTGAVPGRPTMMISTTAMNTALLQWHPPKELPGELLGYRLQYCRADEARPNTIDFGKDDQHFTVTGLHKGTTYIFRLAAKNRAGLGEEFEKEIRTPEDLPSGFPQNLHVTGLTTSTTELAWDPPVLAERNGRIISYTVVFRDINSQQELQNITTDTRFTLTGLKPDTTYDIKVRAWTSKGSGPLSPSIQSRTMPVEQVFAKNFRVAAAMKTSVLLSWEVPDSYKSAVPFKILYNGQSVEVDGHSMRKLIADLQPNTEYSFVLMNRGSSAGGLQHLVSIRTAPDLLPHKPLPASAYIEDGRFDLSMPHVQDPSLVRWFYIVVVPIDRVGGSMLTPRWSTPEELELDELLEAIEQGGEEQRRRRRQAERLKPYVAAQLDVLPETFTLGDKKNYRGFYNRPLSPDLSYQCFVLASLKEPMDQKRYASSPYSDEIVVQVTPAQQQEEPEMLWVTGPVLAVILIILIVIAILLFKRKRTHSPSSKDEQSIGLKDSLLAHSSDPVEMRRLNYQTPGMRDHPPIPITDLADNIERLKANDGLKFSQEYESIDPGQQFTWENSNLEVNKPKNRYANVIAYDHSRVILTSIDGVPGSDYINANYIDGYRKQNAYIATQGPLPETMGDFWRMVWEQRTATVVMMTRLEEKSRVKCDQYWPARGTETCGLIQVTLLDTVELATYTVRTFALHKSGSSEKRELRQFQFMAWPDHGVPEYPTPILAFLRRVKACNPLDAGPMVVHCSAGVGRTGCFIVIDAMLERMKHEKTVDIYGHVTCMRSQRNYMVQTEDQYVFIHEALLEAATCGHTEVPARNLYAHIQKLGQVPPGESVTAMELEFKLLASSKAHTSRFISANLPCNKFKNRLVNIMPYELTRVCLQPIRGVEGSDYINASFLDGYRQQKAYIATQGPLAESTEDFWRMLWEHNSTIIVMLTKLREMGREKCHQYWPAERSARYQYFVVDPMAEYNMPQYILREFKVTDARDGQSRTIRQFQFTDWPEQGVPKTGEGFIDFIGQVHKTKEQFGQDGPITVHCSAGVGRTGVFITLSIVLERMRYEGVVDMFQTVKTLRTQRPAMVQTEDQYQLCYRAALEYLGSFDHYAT

IC50 [4]	IC50 [5]	IC50 [6]	Structure (SMILES)	other results
–	–	–	CN(CCOc1ccc(CC2SC(=O)NC2=O)cc1)c1ccccn1.O=C(O)/C=C\C(=O)O (stereo unspecified) [ROSIGLITAZONE MALEATE]	inhibition (Mus musculus [1]): inactive; Activity (Mus musculus [2]): 90 mg/dL; inhibition (Mus musculus [3]): Active
136 nM	38 nM	410 nM	CCc1cc(C[C@H]2NC(=O)CN(CCCCOc3cccc(O)c3C(=O)OC)C2=O)ccc1N(C(=O)C(=O)O)c1ccccc1C(=O)O [OXALYLAMINOBENZOIC ACID]	Ki [4]: 65 nM; Ki [5]: 18 nM
730 nM	515 nM	1320 nM	Cc1ccc(-c2nc(-c3ccc4oc5c(C(=O)O)cccc5c4c3)cs2)cc1	–
3140 nM	177 nM	3570 nM	O=C(O)c1cccc2c1oc1ccc(-c3csc(-c4cc(Br)c(C(=O)[C@H](Cc5ccccc5)C(=O)O)c(Br)c4)n3)cc12	–
693 nM	185 nM	–	Nc1ccc(-c2nc(-c3ccc4oc5c(C(=O)O)cccc5c4c3)cs2)cc1	–
348 nM	201 nM	2870 nM	O=C(O)c1cccc2c1oc1ccc(-c3csc(-c4ccc([N+](=O)[O-])cc4)n3)cc12	–
1630 nM	280 nM	2940 nM	O=C(O)c1cccc2c1oc1ccc(-c3csc(-c4ccc(N5CCOCC5)cc4)n3)cc12	–
2070 nM	121 nM	2070 nM	O=C(O)c1cccc2c1oc1ccc(-c3csc(-c4ccc(N5CCCCC5)cc4)n3)cc12	–
1620 nM	425 nM	2100 nM	O=C(O)c1cccc2c1oc1ccc(-c3csc(-c4cccc(I)c4)n3)cc12	–
1660 nM	82 nM	2990 nM	O=C(O)c1cccc2c1oc1ccc(-c3csc(-c4ccc(N5CCCC5)cc4)n3)cc12	Activity (Mus musculus [7]): 138 mg/dL; inhibition (Mus musculus [8]): Active; Activity (Mus musculus [9]): 93 mg/dL; inhibition (Mus musculus [10]): inactive; Activity (Mus musculus [11]): 93 mg/dL; Activity (Mus musculus [12]): 124 mg/dL; inhibition (Mus musculus [13]): Active
–	3200 nM	–	Cc1nc(-c2ccc(Cl)cc2)sc1OCCc1cc(C(O)(C(=O)O)C(F)(F)F)ccc1OCc1ccccc1 (stereo unspecified)	–
961 nM	257 nM	3750 nM	CN(C)c1ccc(-c2nc(-c3ccc4oc5c(C(=O)O)cccc5c4c3)cs2)cc1	–
2100 nM	388 nM	3250 nM	O=C(O)c1ccc(-c2nc(-c3ccc4oc5c(C(=O)O)cccc5c4c3)cs2)cc1	–
1870 nM	395 nM	–	O=C(O)c1cccc2c1oc1ccc(-c3csc(-c4ccc(I)cc4)n3)cc12	–
983 nM	620 nM	1980 nM	O=C(O)/C=C/c1ccc(-c2nc(-c3ccc4oc5c(C(=O)O)cccc5c4c3)cs2)cc1	–
1430 nM	187 nM	2140 nM	CC1CN(c2ccc(-c3nc(-c4ccc5oc6c(C(=O)O)cccc6c5c4)cs3)cc2)CC(C)O1 (stereo unspecified)	–
794 nM	551 nM	2070 nM	O=C(O)/C=C/c1cccc(-c2nc(-c3ccc4oc5c(C(=O)O)cccc5c4c3)cs2)c1	–
